From the EternaBench riboswitch data

How the values were obtained:
[1] = tested on: MS2 coat protein; experiment: apparent Kd, MS2 coat protein; higher = weaker binding; RNA-MaP array; theophylline 2 mM where present
Outline: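 Stalled E. coli RNA polymerase transcribed the designs on Illumina sequencing-chip clusters. SNAP-549-labelled MS2 coat protein was titrated from 0.7 or 1.5 nM, doubling to 3 µM, without and then with constant ligand, in 100 mM Tris-HCl pH 7.5, 80 mM KCl, 4 mM MgCl2, BSA, DTT, yeast tRNA and Tween-20. Per-cluster binding curves were fitted to green signal normalised to red-channel RNA signal and control-cluster median Fmax. The apparent Kd is the median of the filtered fits.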

[2] = tested on: MS2 coat protein; experiment: apparent Kd, MS2 coat protein; higher = weaker binding; RNA-MaP array
Outline: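 Designs measured on fewer than 10 clusters were excluded from the data. The rest were RNAs transcribed from sequenced DNA templates on an Illumina sequencing chip and incubated at room temperature, with or without input ligand, with fluorescently labeled MS2 coat protein at 1.5 nM to 3 μM for 0.8–1.5 h at the lowest to 10–20 min at the highest concentrations. Apparent Kd is the median of the per-cluster binding-curve fits.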

[3] = designed as: ON switch for theophylline, no ligand
[4] = ligand present: theophylline, designed as: ON switch for theophylline
[5] = designed as: OFF switch for theophylline, no ligand
[6] = ligand present: theophylline, designed as: OFF switch for theophylline
[7] = designed as: ON switch for flavin mononucleotide, no ligand
[8] = ligand present: flavin mononucleotide, designed as: ON switch for flavin mononucleotide
[9] = designed as: OFF switch for flavin mononucleotide, no ligand
[10] = ligand present: flavin mononucleotide, designed as: OFF switch for flavin mononucleotide

Sequence: UCGUGUGUUUCGGAUACCAGUGUGGUCGAUACAUGAGGAUCACCCAUGUGAGAGGAGGUACACCCUUGGCAGCUGGCUGUUGCGG
- apparent Kd [1, 3]: 72 nM
- apparent Kd [1, 4]: 86.4 nM

Sequence: AUAGUCUAGAGUGAUACCAGACAACAUGAGGAUCACCCAUGUAGCAUAUGGUUAUCAUGAGUCCCUUGGCAGCACGCAUGUAUAG
- apparent Kd [1, 5]: 12.3 nM
- apparent Kd [1, 6]: 55.8 nM

Sequence: CGUGUGCGUUCUGAUACCAGAGACAUGAGGAUCACCCAUGUCCGAUCGUCCUGCCUCAGACUCCCUUGGCAGCAGGUUUUGUGCU
- apparent Kd [1, 5]: 45.7 nM
- apparent Kd [1, 6]: 60.9 nM

Sequence: UCACAUGAGGAUCACCCAUGUACAGGCGAUACCAGCCGUACAUUGGGCCCUUGGCAGCGCAUCGAGACCUUUAUAAGCACCUCGG
- apparent Kd [1, 3]: 49.9 nM
- apparent Kd [1, 4]: 298 nM

Sequence: AUUUACAUGGUCAUAUAUAUAUCGUCAGAUACCAGACGAGAUAUUGUCCCUUGGCAGCUGUUACAUGAGGAUCACCCAUGUAAUU
- apparent Kd [1, 5]: 85.8 nM
- apparent Kd [1, 6]: 83.7 nM

Sequence: AUAUGAUCAUGUGAUACCAGAAAUGGUAGUCUUCACUGGAUUACAUGAGGAUCACCCAUGUUCCCUUGGCAGCAUAUGAUCAUAU
- apparent Kd [1, 5]: 43.6 nM
- apparent Kd [1, 6]: 259 nM

Sequence: ACUAGUUGUGCAGAUACCAGACAUGAGGAUCACCCAUGUUUGGGAUGUUCGCAUCUUCCUGUCCCUUGGCAGCUGUACAUCUAGA
- apparent Kd [1, 5]: 82.5 nM
- apparent Kd [1, 6]: 44.6 nM

Sequence: AGAAUACAUGUUUUAAUACGGUUUACUGAUACCAGUGUAUCUAUUCACCCUUGGCAGCAGAGACAUGAGGAUCACCCAUGUAUUA
- apparent Kd [1, 5]: 38.8 nM
- apparent Kd [1, 6]: 55.2 nM

Sequence: GCACCAGGUACGGAUACCAGCUAUAGGCCCUAUGGGCGACAUGAGGAUCACCCAUGUAAUGGCCCUUGGCAGCUGUACCUGGUGC
- apparent Kd [1, 3]: 169 nM
- apparent Kd [1, 4]: 11.3 nM

Sequence: GGCCUUGCGGGCGCCCGCAAGGCCGCGGAUACCAGCGAGGUCCAUCGCCCUUGGCAGCCGAACAUGAGGAUCACCCAUGUCGGUU
- apparent Kd [1, 3]: 11 nM
- apparent Kd [1, 4]: 13.4 nM

Sequence: AUUUAUAGUUGUGAUACCAGACUUACAUGAGGAUCACCCAUGUUACUUAAAUGUUUUGAUGUCCCUUGGCAGCACUGUUUUUUUA
- apparent Kd [1, 5]: 16.6 nM

Sequence: UCUUGGUCCGCAAGGACCGUGAGUUGCGAUACCAGCACGGUAACGUGCCCUUGGCAGCGCACAUGAGGAUCACCCAUGUGGUGUU
- apparent Kd [1, 5]: 281 nM
- apparent Kd [1, 6]: 318 nM

Sequence: UCUUACUUGGUAGAUACCAGCGUGUUAUCUUUCUUUUGACAUGAGGAUCACCCAUGUAUAUGCCCUUGGCAGCUGCAUAGUGUGU
- apparent Kd [1, 3]: 34.9 nM
- apparent Kd [1, 4]: 35.1 nM

Sequence: CUGCCAUGCAGAGAUACCAGUGCGCUCAGCACAUGAGGAUCACCCAUGUUGGCUGCCGAUCACCCUUGGCAGCUCUGCAUGGCAG
- apparent Kd [1, 3]: 10.8 nM
- apparent Kd [1, 4]: 7.62 nM

Sequence: GAUGAUAUUGCAGAUACCAGACACAUGAGGAUCACCCAUGUCGUUGGGUAGCUGGGUCGUGUCCCUUGGCAGCUGCGAUAUCAUC
- apparent Kd [1, 5]: 23.3 nM
- apparent Kd [1, 6]: 138 nM

Sequence: ACUAGUUGUGCAGAUACCAGACAUGAGGAUCACCCAUGUUUGGGUUGUUCGCAACUUCCUGUCCCUUGGCAGCUGUACAUCUAGA
- apparent Kd [1, 5]: 24.9 nM
- apparent Kd [1, 6]: 138 nM

Sequence: UGCGAUUGCUCAGAUACCAGACAUGAGGAUCACCCAUGUACCAAGGUAAAGAAAUAACGUGUCCCUUGGCAGCUGAGCAAUCGCU
- apparent Kd [1, 5]: 10.2 nM
- apparent Kd [1, 6]: 98.4 nM

Sequence: CCGUACCCGGAGAAGGAAGUCGUUGGAUGGCCAACAUGAGGAUCACCCAUGUGAUUUCAACUUACUUAGGAUAUCCAAAAUGAG
- apparent Kd [2, 7]: 58.4 nM
- apparent Kd [2, 8]: 24.1 nM

Sequence: CAAUGAAACAUUCAGGAUAUGGUACAAGGAACAUGAGGAUCACCCAUGUCAAGAAAAGAAAAUCACCAGAAGGGAACAAGACAAAA
- apparent Kd [2, 7]: 41.5 nM
- apparent Kd [2, 8]: 32.3 nM

Sequence: GGUUUACAUGAGGAUCACCCAUGUCCUGACAUGAGUUAGAAACAGGAUAUGGCGCAAGAAAAUGUCCAGAAGGGUUCAUAGCAA
- apparent Kd [2, 7]: 238 nM
- apparent Kd [2, 8]: 70.2 nM

Sequence: UAGAAUACAGGAUAUACAGCGAGAAAUCAUAUAAUAUACACACAUGAGGAUCACCCAUGUAGAAGGGAAUAAGG
- apparent Kd [2, 9]: 24.9 nM
- apparent Kd [2, 10]: 24 nM

Sequence: AGUACCAAUGAGGAUACCAGAGUGCGACGCCGAAACCUUGACAUGAGGAUCACCCAUGUACUCCCUUGGCAGCCUGUACUUGCCA
- apparent Kd [2, 5]: 35.9 nM
- apparent Kd [2, 6]: 82.6 nM

Sequence: GGGCAACAUGAGGAUCACCCAUGUCGUCAUGGGUUCAAUCGGAGAAGGAACGGAGUGAUAUCCAGUUAGGAUAUCCGCUACACU
- apparent Kd [2, 9]: 44.6 nM
- apparent Kd [2, 10]: 44 nM
